Measured values: ChEMBL document CHEMBL4393666, “Synthesis and Anti-HCV Activities of 4'-Fluoro-2'-Substituted Uridine Triphosphates and Nucleotide Prodrugs: Discovery of 4'-Fluoro-2'- C-methyluridine 5'-Phosphoramidate Prodrug (AL-335) for the Treatment of Hepatitis C Infection” (J Med Chem, 2019)

Legend:
Hepatitis C virus = experiment: Antiviral activity against HCV con1 subgenomic replicon infected in human HuH7 cells assessed as reduction in viral RNA replication by qRT-PCR analysis; type: functional, organism-based, Hepacivirus hominis; conditions: isolate Con1, Huh-7
Outline: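 Con1 subgenomic replicon Huh-7 cells (neomycin selection, kept in DMEM/10% FBS with 0.25 mg/ml G418) treated with compounds in DMEM, 2% FBS, 0.5% DMSO, no G418, at 37°C. Total RNA extracted; HCV RNA copy number by multiplex Taqman QRT-PCR. EC50/EC90 by 4-parameter curve fit; EC50 is the mean of ≥2 independent runs.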

[1] = Cytotoxicity against human HuH7 cells infected with HCV con1 subgenomic replicon assessed as reduction in cell viability measured after 3 days by CellTiter-blue cell viability assay; type: cell-based, Huh-7
Outline: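 Con1 replicon Huh-7 cells treated as for the replicon assay (DMEM, 2% FBS, 0.5% DMSO, no G418, 37°C) for 3 days. Viability by CellTiter-Blue; CC50 by curve fitting.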

[2] = molecular target: RNA-directed RNA polymerase (Hepacivirus hominis, UniProt O39930); experiment: Inhibition of HCV NS5B RNA-dependent RNA polymerase activity assessed as reduction in radiolabeled-CTP incorporation into RNA using cIRES template measured after 2 hrs by microscintillation counting method
DNA polymerase gamma = molecular target: T1, DNA polymerase gamma (Homo sapiens, UniProt P54098); experiment: Inhibition of human DNA polymerase-gamma assessed as reduction in [3H]dTTP incorporation in to activated calf thymus DNA substrate at 100 uM by scintillation counting method relative to control; conditions: human DNA polymerase-gamma enzyme, probe [3H]dTTP
T1 sequence (P54098 whole entry): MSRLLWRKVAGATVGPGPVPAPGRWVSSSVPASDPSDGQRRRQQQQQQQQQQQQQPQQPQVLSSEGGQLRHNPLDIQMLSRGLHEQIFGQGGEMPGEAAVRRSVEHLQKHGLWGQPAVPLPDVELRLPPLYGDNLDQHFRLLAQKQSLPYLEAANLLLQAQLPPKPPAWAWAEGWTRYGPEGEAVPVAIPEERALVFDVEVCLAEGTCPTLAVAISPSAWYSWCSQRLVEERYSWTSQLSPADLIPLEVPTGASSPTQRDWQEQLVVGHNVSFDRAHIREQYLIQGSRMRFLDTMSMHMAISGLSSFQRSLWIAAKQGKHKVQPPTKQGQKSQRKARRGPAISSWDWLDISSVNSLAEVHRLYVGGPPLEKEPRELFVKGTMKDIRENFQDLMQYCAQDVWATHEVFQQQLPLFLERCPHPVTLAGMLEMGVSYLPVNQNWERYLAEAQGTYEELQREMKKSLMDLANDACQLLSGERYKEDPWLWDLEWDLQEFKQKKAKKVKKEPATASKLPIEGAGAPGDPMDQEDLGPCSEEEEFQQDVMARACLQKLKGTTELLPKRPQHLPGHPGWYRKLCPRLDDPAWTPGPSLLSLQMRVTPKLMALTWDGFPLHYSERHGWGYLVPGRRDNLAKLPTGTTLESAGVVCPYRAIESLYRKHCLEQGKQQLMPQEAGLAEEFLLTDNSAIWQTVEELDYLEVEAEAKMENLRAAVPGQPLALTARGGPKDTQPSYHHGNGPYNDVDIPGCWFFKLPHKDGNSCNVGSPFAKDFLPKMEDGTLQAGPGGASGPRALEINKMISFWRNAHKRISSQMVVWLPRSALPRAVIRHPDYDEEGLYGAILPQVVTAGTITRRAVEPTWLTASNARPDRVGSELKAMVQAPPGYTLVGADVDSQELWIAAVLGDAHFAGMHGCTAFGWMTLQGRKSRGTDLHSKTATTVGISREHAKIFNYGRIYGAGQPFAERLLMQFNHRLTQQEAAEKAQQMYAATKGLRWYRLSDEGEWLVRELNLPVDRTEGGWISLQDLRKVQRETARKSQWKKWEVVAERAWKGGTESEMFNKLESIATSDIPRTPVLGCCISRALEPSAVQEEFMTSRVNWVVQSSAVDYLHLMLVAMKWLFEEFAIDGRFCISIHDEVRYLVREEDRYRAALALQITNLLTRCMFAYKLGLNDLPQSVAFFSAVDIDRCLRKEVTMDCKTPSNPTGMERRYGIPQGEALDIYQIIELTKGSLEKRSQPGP

DNA polymerase beta = DNA polymerase beta (Homo sapiens, UniProt P06746); experiment: Inhibition of human DNA polymerase-beta assessed as reduction in [3H]dTTP incorporation in to activated calf thymus DNA substrate at 100 uM by scintillation counting method relative to control; conditions: human DNA polymerase-beta enzyme, probe [3H]dTTP
[3] = Inhibition of RNA polymerase 2 in human HeLa cell nuclear extract assessed as reduction in RNA transcription by PAGE analysis; type: cell-based
Outline: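 In vitro transcription by RNA polymerase II in HeLa cell nuclear extract; RNA products resolved on 6% TBE-urea polyacrylamide gels.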

DNA polymerase alpha = molecular target: T2, DNA polymerase alpha (Homo sapiens, UniProt P09884); experiment: Inhibition of human DNA polymerase-alpha assessed as reduction in [3H]dTTP incorporation in to activated calf thymus DNA substrate at 100 uM by scintillation counting method relative to control; conditions: human DNA polymerase-alpha enzyme, probe [3H]dTTP
T2 sequence (P09884 whole entry): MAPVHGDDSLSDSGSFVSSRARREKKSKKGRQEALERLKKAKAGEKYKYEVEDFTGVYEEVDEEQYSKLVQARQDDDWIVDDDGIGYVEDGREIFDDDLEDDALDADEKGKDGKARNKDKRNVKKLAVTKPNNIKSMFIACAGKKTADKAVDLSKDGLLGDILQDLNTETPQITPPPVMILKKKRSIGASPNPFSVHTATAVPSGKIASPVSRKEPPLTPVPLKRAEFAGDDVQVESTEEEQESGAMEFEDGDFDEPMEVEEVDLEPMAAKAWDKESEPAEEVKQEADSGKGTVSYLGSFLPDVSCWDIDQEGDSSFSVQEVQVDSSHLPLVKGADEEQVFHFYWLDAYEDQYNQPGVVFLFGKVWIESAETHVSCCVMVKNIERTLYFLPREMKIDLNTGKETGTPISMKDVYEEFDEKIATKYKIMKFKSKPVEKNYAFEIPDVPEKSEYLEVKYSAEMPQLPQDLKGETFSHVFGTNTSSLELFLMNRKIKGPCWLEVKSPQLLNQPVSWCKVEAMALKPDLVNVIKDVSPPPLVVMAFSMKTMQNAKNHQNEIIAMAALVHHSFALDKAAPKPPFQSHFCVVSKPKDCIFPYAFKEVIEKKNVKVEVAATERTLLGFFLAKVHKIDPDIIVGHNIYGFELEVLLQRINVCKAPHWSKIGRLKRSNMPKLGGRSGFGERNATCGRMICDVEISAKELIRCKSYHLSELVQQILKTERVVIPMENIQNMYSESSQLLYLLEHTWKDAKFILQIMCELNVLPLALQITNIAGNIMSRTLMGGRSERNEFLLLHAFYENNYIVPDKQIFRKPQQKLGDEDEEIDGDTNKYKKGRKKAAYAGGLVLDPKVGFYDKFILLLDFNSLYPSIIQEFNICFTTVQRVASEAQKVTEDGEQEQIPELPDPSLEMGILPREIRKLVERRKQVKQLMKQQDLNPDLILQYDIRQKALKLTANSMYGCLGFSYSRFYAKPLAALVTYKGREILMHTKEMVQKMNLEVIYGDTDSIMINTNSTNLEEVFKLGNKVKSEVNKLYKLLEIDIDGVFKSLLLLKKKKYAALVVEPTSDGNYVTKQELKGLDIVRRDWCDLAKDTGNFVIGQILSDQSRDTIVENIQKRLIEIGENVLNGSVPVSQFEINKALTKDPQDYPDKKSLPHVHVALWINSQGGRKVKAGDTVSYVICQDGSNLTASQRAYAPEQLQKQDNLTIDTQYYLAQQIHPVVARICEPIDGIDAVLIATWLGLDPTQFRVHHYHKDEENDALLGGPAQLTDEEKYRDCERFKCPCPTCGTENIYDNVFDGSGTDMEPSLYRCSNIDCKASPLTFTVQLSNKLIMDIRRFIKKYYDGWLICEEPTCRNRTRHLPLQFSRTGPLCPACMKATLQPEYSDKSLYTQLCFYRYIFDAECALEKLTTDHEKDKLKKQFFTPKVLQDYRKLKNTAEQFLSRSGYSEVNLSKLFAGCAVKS

Sequence of RNA-directed RNA polymerase (O39930 whole entry): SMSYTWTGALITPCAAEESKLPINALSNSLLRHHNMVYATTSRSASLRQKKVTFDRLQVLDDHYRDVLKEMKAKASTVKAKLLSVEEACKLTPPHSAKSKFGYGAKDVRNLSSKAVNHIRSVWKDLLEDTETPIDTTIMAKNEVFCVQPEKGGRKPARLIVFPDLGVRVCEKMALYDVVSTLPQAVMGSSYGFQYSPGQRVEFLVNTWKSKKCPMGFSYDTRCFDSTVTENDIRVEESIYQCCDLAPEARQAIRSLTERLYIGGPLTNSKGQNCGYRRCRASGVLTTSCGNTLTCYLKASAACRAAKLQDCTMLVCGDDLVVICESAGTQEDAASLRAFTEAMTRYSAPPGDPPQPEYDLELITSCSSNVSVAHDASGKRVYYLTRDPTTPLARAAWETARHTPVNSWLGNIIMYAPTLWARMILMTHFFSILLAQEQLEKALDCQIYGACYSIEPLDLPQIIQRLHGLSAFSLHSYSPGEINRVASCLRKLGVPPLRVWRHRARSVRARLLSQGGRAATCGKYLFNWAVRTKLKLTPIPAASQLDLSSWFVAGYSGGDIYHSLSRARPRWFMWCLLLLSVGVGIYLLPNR

Compound | EC50 (Hepatitis C virus) [µM] | CC50 at 72 h [1] [µM] | IC50 [2] [µM] | other results
CC(C)OC(=O)[C@H](C)NP(=O)(OC[C@H]1O[C@@H](n2ccc(=O)[nH]c2=O)[C@](C)(F)[C@@H]1O)Oc1ccccc1 (stereo partly specified) | 0.22 | > 100 |  | 
C#C[C@]1(F)[C@H](n2ccc(=O)[nH]c2=O)O[C@](F)(COP(=O)(O)OP(=O)(O)OP(=O)(O)O)[C@H]1O |  |  | 0.34 | 
C#C[C@@]1(O)[C@H](O)[C@@H](COP(=O)(O)OP(=O)(O)OP(=O)(O)O)O[C@H]1n1ccc(=O)[nH]c1=O |  |  | 0.027 | 
CC(C)OC(=O)[C@H](C)NP(=O)(N[C@@H](C)C(=O)OC(C)C)OC[C@@]1(F)O[C@@H](n2ccc(=O)[nH]c2=O)[C@](C)(O)[C@@H]1O | 6.6 | > 100 |  | 
C#C[C@@]1(F)[C@H](O)[C@@H](COP(=O)(O)OP(=O)(O)OP(=O)(O)O)O[C@H]1n1ccc(=O)[nH]c1=O |  |  | 0.33 | 
C=C[C@]1(O)[C@H](n2ccc(=O)[nH]c2=O)O[C@](F)(COP(=O)(N[C@@H](C)C(=O)OC(C)C)Oc2ccccc2)[C@H]1O (stereo partly specified) | 8.3 | > 100 |  | 
C[C@H](NP(=O)(OC[C@@]1(F)O[C@@H](n2ccc(=O)[nH]c2=O)[C@](C)(O)[C@@H]1O)Oc1ccccc1)C(=O)OCC(C)(C)C (stereo partly specified) | 0.04 | > 100 |  | 
C[C@@]1(F)[C@H](O)[C@@H](COP(=O)(O)OP(=O)(O)OP(=O)(O)O)O[C@H]1n1ccc(=O)[nH]c1=O [GS-461203] |  |  |  | inhibition at 100 µM (DNA polymerase gamma): 9.2%; inhibition at 100 µM (DNA polymerase beta): 14%; IC50 [3]: > 100 µM; inhibition at 100 µM (DNA polymerase alpha): 58.2%
CC(C)OC(=O)[C@H](C)NP(=O)(OC[C@@]1(F)O[C@@H](n2ccc(=O)[nH]c2=O)[C@](C)(O)[C@@H]1O)Oc1ccc(Cl)cc1 (stereo partly specified) | 0.08 | > 100 |  | 
CCOC(=O)[C@H](C)NP(=O)(N[C@@H](C)C(=O)OCC)OC[C@@]1(F)O[C@@H](n2ccc(=O)[nH]c2=O)[C@](C)(O)[C@@H]1O | 7.5 | > 100 |  | 
CC(C)OC(=O)[C@H](C)NP(=O)(OC[C@@]1(F)O[C@@H](n2ccc(=O)[nH]c2=O)[C@](C)(Cl)[C@@H]1O)Oc1ccccc1 (stereo partly specified) | 0.1 | > 100 |  | 
CC[C@]1(O)[C@H](n2ccc(=O)[nH]c2=O)O[C@](F)(COP(=O)(N[C@@H](C)C(=O)OC(C)C)Oc2ccccc2)[C@H]1O (stereo partly specified) | 43 | > 100 |  | 
CC(C)OC(=O)[C@H](C)NP(=O)(OC[C@H]1O[C@@H](n2ccc(=O)[nH]c2=O)[C@](C)(Cl)[C@@H]1O)Oc1ccccc1 (stereo partly specified) | 0.12 | > 100 |  | 
O=c1ccn([C@@H]2O[C@H](COP(=O)(O)OP(=O)(O)OP(=O)(O)O)[C@@H](O)[C@]2(O)CF)c(=O)[nH]1 |  |  | 0.28 | 
C#C[C@]1(O)[C@H](n2ccc(=O)[nH]c2=O)O[C@](F)(COP(=O)(O)OP(=O)(O)OP(=O)(O)O)[C@H]1O |  |  | 0.039 | 
C=C[C@]1(O)[C@H](n2ccc(=O)[nH]c2=O)O[C@](F)(COP(=O)(O)OP(=O)(O)OP(=O)(O)O)[C@H]1O |  |  | 6.4 | 
C#C[C@]1(O)[C@H](n2ccc(=O)[nH]c2=O)O[C@](F)(COP(=O)(N[C@@H](C)C(=O)OC2CCCCC2)Oc2ccccc2)[C@H]1O (stereo partly specified) | 0.07 | > 100 |  | 
C[C@H](NP(=O)(OC[C@@]1(F)O[C@@H](n2ccc(=O)[nH]c2=O)[C@](C)(O)[C@@H]1O)Oc1ccccc1)C(=O)OC1CCCCC1 (stereo partly specified) | 0.04 | 84 |  | 
O=c1ccn([C@@H]2O[C@](F)(COP(=O)(O)OP(=O)(O)OP(=O)(O)O)[C@@H](O)[C@]2(O)CF)c(=O)[nH]1 |  |  | 0.15 | 
CC(C)OC(=O)[C@H](C)NP(=O)(OC[C@@]1(F)O[C@@H](n2ccc(=O)[nH]c2=O)[C@](C)(O)[C@@H]1O)Oc1cccc2ccccc12 (stereo partly specified) | 0.02 | > 85 |  | 
CC(C)OC(=O)[C@H](C)NP(=O)(OC[C@@]1(F)O[C@@H](n2ccc(=O)[nH]c2=O)[C@](C)(F)[C@@H]1O)Oc1ccccc1 (stereo partly specified) | 0.31 | > 100 |  | 
CC(C)OC(=O)[C@H](C)NP(=O)(OC[C@@]1(F)O[C@@H](n2ccc(=O)[nH]c2=O)[C@@](F)(Cl)[C@@H]1O)Oc1ccccc1 (stereo partly specified) | 0.045 | > 100 |  | 
O=c1ccn([C@@H]2O[C@](F)(COP(=O)(O)OP(=O)(O)OP(=O)(O)O)[C@@H](O)[C@]2(F)Cl)c(=O)[nH]1 |  |  | 0.19 | inhibition at 100 µM (DNA polymerase gamma): 7.9%; inhibition at 100 µM (DNA polymerase beta): 18.1%; inhibition at 100 µM (DNA polymerase alpha): 75.8%
CC[C@]1(O)[C@H](n2ccc(=O)[nH]c2=O)O[C@](F)(COP(=O)(O)OP(=O)(O)OP(=O)(O)O)[C@H]1O |  |  | 84 | 
CC(C)OC(=O)[C@H](C)N[P@@](=O)(OC[C@@]1(F)O[C@@H](n2ccc(=O)[nH]c2=O)[C@](C)(O)[C@@H]1O)Oc1ccccc1 | 0.94 | > 100 |  | 
